The record followed here is ChEMBL document CHEMBL1145999, “Synthesis and Ca2+-mobilizing activity of purine-modified mimics of adenophostin A: a model for the adenophostin-Ins(1,4,5)P3 receptor interaction” (J Med Chem, 2003).

Molecules are shown by their SMILES. pEC50: −log10 of the molar value.

Assay [1] is filed under the species Rattus norvegicus. Nature of the assay: The % of actively accumulated [Ca2+] released by a maximally effective concentration of the compound. Format: functional. Summed up: (§1)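 Permeabilized rat hepatocytes loaded with 45Ca2+ to steady state for 5 min at 37 °C in cytosol-like medium (pH 7.0, free Ca2+ 200 nM) with ATP 1.5 mM, creatine phosphate/creatine phosphokinase and FCCP 10 µM. Thapsigargin 1.25 µM added; 30 s later, agonist for 60 s; store 45Ca2+ measured by rapid filtration. Four-parameter logistic fit gave maximal response, EC50, Hill slope. Means ± SEM.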

The species entered for assay [2] is Rattus norvegicus. Nature of the assay: Potency for [Ca2+] release in rat hepatocytes with respect to compound 2. To be noted: Hepatocyte.
The species entered for assay [3] is Rattus norvegicus. Nature of the assay: Effective concentration causing half-maximal [Ca2+] release in rat hepatocytes. Format: functional. The settings on record: Hepatocyte. The method, boiled down: as §1
Assay [4] is described as follows: Hill coefficient was determined. Format: functional. Summed up:
as §1

With `Nc1ncnc2c1ncn2C1O[C@H](CO)[C@H](O[C@@H]2OC(CO)[C@H](OP(=O)(O)O)C(OP(=O)(O)O)[C@@H]2O)[C@@H]1OP(=O)(O)O` (some centres not stated), the Max response in the assay listed under Rattus norvegicus [1] was 35%. The compound also gave a relative potency in the assay listed under Rattus norvegicus [2] of 1. In addition, in the assay listed under Rattus norvegicus [3], the pEC50 – broadly, the EC50 on a negative log10 scale, so that one unit is a factor of ten – was 7.85. In addition, in assay [4], the Hill slope (usually the slope factor of the fitted curve) is 2.4.
As for `CNc1ncnc2c1ncn2C1O[C@H](CO)[C@H](O[C@@H]2OC(CO)[C@H](OP(=O)(O)O)C(OP(=O)(O)O)[C@@H]2O)[C@@H]1OP(=O)(O)O` (some centres not stated), in the assay listed under Rattus norvegicus [1], the Max response came to 37%. The same compound gave a relative potency in the assay filed under Rattus norvegicus [2] of 0.8. Moreover, the pEC50 in the assay listed under Rattus norvegicus [3] is 7.89. In addition, in assay [4], the Hill slope came to 2.1.
On to `O=P(O)(O)OC1[C@@H](OP(=O)(O)O)C(CO)O[C@@H](O[C@@H]2[C@H](OP(=O)(O)O)C(n3cnc4c(NC5CCCCC5)ncnc43)O[C@@H]2CO)[C@H]1O` (some centres not stated), for which, in the assay filed under Rattus norvegicus [1], the Max response is reported as 45%. In the assay listed under Rattus norvegicus [2], the relative potency is 0.56. For the same compound, in the assay filed under Rattus norvegicus [3], the pEC50 was 7.60. Besides, in assay [4], the Hill slope was 2.3.
Regarding `COc1ncnc2c1ncn2C1O[C@H](CO)[C@H](O[C@@H]2OC(CO)[C@H](OP(=O)(O)O)C(OP(=O)(O)O)[C@@H]2O)[C@@H]1OP(=O)(O)O` (some centres not stated), the Max response in the assay listed under Rattus norvegicus [1] came out at 34%. Also, the relative potency in the assay listed under Rattus norvegicus [2] stood at 0.57. Also, in the assay listed under Rattus norvegicus [3], the pEC50 was 7.72. The compound further yielded a Hill slope in assay [4] of 3.8.
Take `CNc1nc(OC)nc2c1ncn2C1O[C@H](CO)[C@H](O[C@@H]2OC(CO)[C@H](OP(=O)(O)O)C(OP(=O)(O)O)[C@@H]2O)[C@@H]1OP(=O)(O)O` (some centres not stated): the Max response in the assay filed under Rattus norvegicus [1] is recorded as 34%. The same compound showed a relative potency in the assay filed under Rattus norvegicus [2] of 0.17. The compound further showed a pEC50 in the assay listed under Rattus norvegicus [3] of 7.09. In assay [4], the Hill slope stood at 8.8.
With `CN(C)c1ncnc2c1ncn2C1O[C@H](CO)[C@H](O[C@@H]2OC(CO)[C@H](OP(=O)(O)O)C(OP(=O)(O)O)[C@@H]2O)[C@@H]1OP(=O)(O)O` (some centres not stated), in the assay filed under Rattus norvegicus [1], the Max response was 39%. Also, the relative potency in the assay filed under Rattus norvegicus [2] was found to be 0.82. The pEC50 in the assay listed under Rattus norvegicus [3] is 7.72. In addition, the Hill slope in assay [4] came out at 2.1.
Take `O=P(O)(O)OC1[C@@H](OP(=O)(O)O)C(CO)O[C@@H](O[C@@H]2[C@H](OP(=O)(O)O)C(n3cnc4c(NC5CCCC5)ncnc43)O[C@@H]2CO)[C@H]1O` (some centres not stated): the Max response in the assay filed under Rattus norvegicus [1] worked out at 35%. The compound further showed a relative potency in the assay filed under Rattus norvegicus [2] of 0.77. The compound also had a pEC50 in the assay filed under Rattus norvegicus [3] of 7.89. The compound further returned a Hill slope in assay [4] of 2.2.
Regarding `O=P(O)(O)O[C@@H]1[C@H](O)[C@H](O)[C@@H](OP(=O)(O)O)[C@H](OP(=O)(O)O)[C@H]1O` [INS(1,4,5)P3], the Max response in the assay listed under Rattus norvegicus [1] was 35%. The compound further came in with a relative potency in the assay listed under Rattus norvegicus [2] of 0.08. Further, in the assay listed under Rattus norvegicus [3], the pEC50 is 6.73. In addition, the Hill slope in assay [4] came out at 2.3.
